We go through twelve molecules from ChEMBL document CHEMBL3259550, “Polycyclic propargylamine and acetylene derivatives as multifunctional neuroprotective agents” (Eur J Med Chem, 2014).

The source made the active and inactive calls. The rule behind the calls is not given here.

The nature of assay [1]: Antiapoptotic activity against serum deprivation-induced human SK-N-BE(2) cells assessed as improvement in cell health at 1 mM to 10 uM after 36 hrs incubation by DePsipher agent relative to 1.25% DMSO. Type of assay: functional. The method, boiled down: (§1)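 SK-N-BE(2) neuroblastoma cells grown in F12 with 10% FBS, Pen/Strep and fungizone at 37 °C. At 80% confluency they were serum-deprived for 24 h, then seeded at 1 x 10^6 cells per 2 mL serum-deprived medium containing compound in DMSO (1.25% v/v final). Cells were incubated 36 h, stained with DePsipher dye 20 min at 37 °C and run by flow cytometry (50 000 events; FL-1 green, FL-2 red). % viable = (Q1+Q2)/(Qtotal−Q3) x 100. Tests in triplicate.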

For a further assay, the species on record is Papio papio. Description: Inhibition of MAO-B in baboon liver mitochondrial fraction using MMTP substrate at 300 uM.
Assay [2] in a line: Antiapoptotic activity against serum deprivation-induced human SK-N-BE(2) cells assessed as viable cells at 10 uM after 36 hrs incubation by DePsipher agent relative to control. Type of assay: functional. In a few lines: as §1
Assay [3] is described as follows: Antiapoptotic activity against serum deprivation-induced human SK-N-BE(2) cells assessed as improvement in cell health at 1 mM to 10 uM after 36 hrs incubation by DePsipher agent relative to non-induced cells. Type of assay: functional. In a few lines:
as §1

A short description of assay [4]: Antiapoptotic activity against serum deprivation-induced human SK-N-BE(2) cells assessed as apoptotic cells at 1 mM to 10 uM after 36 hrs incubation by DePsipher agent relative to 1.25% DMSO. The format is functional. The method, boiled down:
as §1

Consider `c1ccc(CNC23OC4C5C6CC(C7C6C4C72)C53)cc1` (stereo not drawn), for which the Activity in assay [1] worked out at 9%; in assay [2], 67%. The same molecule showed an inhibition in the assay listed under Papio papio of 14.6%.

As to `C#CCNC12OC3C4C5CC(C6C5C3(C)C61)C42` (racemic), the “improvement in cell health” value in assay [3] is “Active”. Further, the results for the Activity in assay [1] and in assay [2] were 9% and 97%, respectively. The inhibition in the assay listed under Papio papio came to 11.7%.

In turn, `C#CCN` showed an inhibition in the assay listed under Papio papio of 19.9%. Further, the Activity in assay [2] stood at 79%.

With `C#CCN1C2C3C4CC5C6C4C2C6C1(O)C53` (racemic), in assay [3], the “improvement in cell health” value is “Active”. The figures for the Activity in assay [1] and in assay [2] were 9% and 93%, respectively. Further, in the assay filed under Papio papio, the inhibition came out at 5.83%.

As for `C#CCN(C)[C@H](C)Cc1ccccc1`, the inhibition in the assay filed under Papio papio worked out at 93.3%. Moreover, the Activity in assay [2] is 77%.

As to `C#CCN(Cc1ccccc1)C12CC3CC(CC(C3)C1)C2`, the Activity was determined as 9% in assay [1] and 70% in assay [2]. In the assay listed under Papio papio, this molecule gave an inhibition of 20.1%.

For the molecule `C#CCNC12OC3C4C5CC(C6C5C3C61)C42` (racemic), the Activity is 9% in assay [1] and 88% in assay [2]. The inhibition entry in the assay filed under Papio papio was “inactive”.

With `OC1(C#Cc2ccccc2)C2C3CC4C5C3CC2C5C41` (racemic), in assay [3], the “improvement in cell health” value is “Active”. The Activity was determined as 9% in assay [1], 2.8% in assay [4] and 98% in assay [2]. Moreover, the inhibition in the assay filed under Papio papio was 73.3%.

`COCCOC(=O)C1=C(C)NC(C)=C(C(=O)OC(C)C)C1c1cccc([N+](=O)[O-])c1` (stereo not drawn): the result in assay [2] was inactive.

As to `C#CCN1C2C3C4CC5C6C4C2C6(C)C1(O)C53` (racemic), the Activity in assay [1] was 9%; in assay [2] it was 67%. Besides, the inhibition in the assay listed under Papio papio was found to be 10.8%.

Take `C#CC12OC3(O)C4C5CC(C6C5C3(C)C61)C42` (racemic): the “improvement in cell health” value in assay [3] is “Active”. For the same molecule, the Activity in assay [1] was found to be 9%; in assay [4], 0.5%; in assay [2] it was 100%. Moreover, in the assay filed under Papio papio, the inhibition result was “inactive”.

In the case of `C#CCN(CC#C)C12CC3CC(CC(C3)C1)C2`, the Activity in assay [1] was found to be 9%; in assay [2], 68%. In addition, the inhibition in the assay listed under Papio papio was found to be 14%.

In general, inhibition refers to the percentage by which the read-out fell short of the control.
